Key:
[1] = target: Amyloid-beta precursor protein (Homo sapiens, UniProt P05067); experiment: Displacement of [125I]IMPY from amyloid beta (1 to 42) (unknown origin) after 3 hrs by gamma counting
Method in brief: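 Filtered through GF/B filters and bound radioactivity gamma-counted. IC50 from displacement curves of three independent experiments; Ki calculated with the Cheng–Prusoff equation.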

Lung [2] = experiment: Biodistribution in ddY mouse lung at 0.1 to 0.4 uCi, iv after 2 mins by gamma counting; assay type: ADME, organism-based; conditions: in vivo
Method in brief: (§1)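 [125I]ligand (0.1–0.4 µCi) in 100 µL PBS (pH 7.4) containing 30 µL DMSO, injected into the tail vein of ddY mice (5 weeks, 22–25 g). Mice sacrificed at 2, 10, 30 and 60 min. Organs removed, weighed and gamma-counted. Values are % injected dose per gram, except stomach as % dose per organ. Mean (SD) of 3–6 mice per time point.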

Pancreas [3] = experiment: Biodistribution in ddY mouse pancreas at 0.1 to 0.4 uCi, iv after 30 mins by gamma counting; assay type: ADME, organism-based; conditions: in vivo, 0.5 h; method in brief: as §1
Brain [4] = experiment: Biodistribution in ddY mouse brain at 0.1 to 0.4 uCi, iv after 60 mins by gamma counting; assay type: ADME, organism-based; conditions: in vivo, 1 h; method in brief: as §1
Heart [5] = experiment: Biodistribution in ddY mouse heart at 0.1 to 0.4 uCi, iv after 2 mins by gamma counting; assay type: ADME, organism-based; conditions: in vivo; method in brief: as §1
Lung [6] = experiment: Biodistribution in ddY mouse lung at 0.1 to 0.4 uCi, iv after 60 mins by gamma counting; assay type: ADME, organism-based; conditions: in vivo, 1 h; method in brief: as §1
Stomach [7] = experiment: Biodistribution in ddY mouse stomach assessed per organ at 0.1 to 0.4 uCi, iv after 60 mins by gamma counting; assay type: ADME, organism-based; conditions: in vivo, 1 h; method in brief: as §1
Blood [8] = experiment: Biodistribution in ddY mouse blood at 0.1 to 0.4 uCi, iv after 60 mins by gamma counting; assay type: ADME, organism-based; conditions: in vivo, 1 h; method in brief: as §1
Pancreas [9] = experiment: Biodistribution in ddY mouse pancreas at 0.1 to 0.4 uCi, iv after 2 mins by gamma counting; assay type: ADME, organism-based; conditions: in vivo; method in brief: as §1
Blood [10] = experiment: Biodistribution in ddY mouse blood at 0.1 to 0.4 uCi, iv after 2 mins by gamma counting; assay type: ADME, organism-based; conditions: in vivo; method in brief: as §1
Kidney [11] = experiment: Biodistribution in ddY mouse kidney at 0.1 to 0.4 uCi, iv after 2 mins by gamma counting; assay type: ADME, organism-based; conditions: in vivo; method in brief: as §1
Brain [12] = experiment: Biodistribution in ddY mouse brain at 0.1 to 0.4 uCi, iv after 30 mins by gamma counting; assay type: ADME, organism-based; conditions: in vivo, 0.5 h; method in brief: as §1
Blood [13] = experiment: Biodistribution in ddY mouse blood at 0.1 to 0.4 uCi, iv after 10 mins by gamma counting; assay type: ADME, organism-based; conditions: in vivo; method in brief: as §1
[14] = n-octanol-sodium phosphate buffer partition co-efficient, log D of the compound at pH 7.4 by shake flask method; assay type: physicochemical
Method in brief: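 Shake-flask partition between n-octanol and sodium phosphate buffer, pH 7.4, shaken 10 min at room temperature, then centrifuged. Weighed 0.5 mL samples of each layer counted. log D from the ratio of cpm per gram of octanol to cpm per gram of buffer; n = 3.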

Kidney [15] = experiment: Biodistribution in ddY mouse kidney at 0.1 to 0.4 uCi, iv after 60 mins by gamma counting; assay type: ADME, organism-based; conditions: in vivo, 1 h; method in brief: as §1
Intestine [16] = experiment: Biodistribution in ddY mouse intestine at 0.1 to 0.4 uCi, iv after 10 mins by gamma counting; assay type: ADME, organism-based; conditions: in vivo; method in brief: as §1
Kidney [17] = experiment: Biodistribution in ddY mouse kidney at 0.1 to 0.4 uCi, iv after 30 mins by gamma counting; assay type: ADME, organism-based; conditions: in vivo, 0.5 h; method in brief: as §1
Stomach [18] = experiment: Biodistribution in ddY mouse stomach assessed per organ at 0.1 to 0.4 uCi, iv after 2 mins by gamma counting; assay type: ADME, organism-based; conditions: in vivo; method in brief: as §1
Brain [19] = experiment: Biodistribution in ddY mouse brain at 0.1 to 0.4 uCi, iv after 10 mins by gamma counting; assay type: ADME, organism-based; conditions: in vivo; method in brief: as §1
Heart [20] = experiment: Biodistribution in ddY mouse heart at 0.1 to 0.4 uCi, iv after 10 mins by gamma counting; assay type: ADME, organism-based; conditions: in vivo; method in brief: as §1
Liver [21] = experiment: Biodistribution in ddY mouse liver at 0.1 to 0.4 uCi, iv after 10 mins by gamma counting; assay type: ADME, organism-based; conditions: in vivo; method in brief: as §1
Spleen [22] = experiment: Biodistribution in ddY mouse spleen at 0.1 to 0.4 uCi, iv after 2 mins by gamma counting; assay type: ADME, organism-based; conditions: in vivo; method in brief: as §1
Liver [23] = experiment: Biodistribution in ddY mouse liver at 0.1 to 0.4 uCi, iv after 60 mins by gamma counting; assay type: ADME, organism-based; conditions: in vivo, 1 h; method in brief: as §1
Pancreas [24] = experiment: Biodistribution in ddY mouse pancreas at 0.1 to 0.4 uCi, iv after 10 mins by gamma counting; assay type: ADME, organism-based; conditions: in vivo; method in brief: as §1
Intestine [25] = experiment: Biodistribution in ddY mouse intestine at 0.1 to 0.4 uCi, iv after 30 mins by gamma counting; assay type: ADME, organism-based; conditions: in vivo, 0.5 h; method in brief: as §1
Spleen [26] = experiment: Biodistribution in ddY mouse spleen at 0.1 to 0.4 uCi, iv after 60 mins by gamma counting; assay type: ADME, organism-based; conditions: in vivo, 1 h; method in brief: as §1
Stomach [27] = experiment: Biodistribution in ddY mouse stomach assessed per organ at 0.1 to 0.4 uCi, iv after 10 mins by gamma counting; assay type: ADME, organism-based; conditions: in vivo; method in brief: as §1
Lung [28] = experiment: Biodistribution in ddY mouse lung at 0.1 to 0.4 uCi, iv after 10 mins by gamma counting; assay type: ADME, organism-based; conditions: in vivo; method in brief: as §1
Pancreas [29] = experiment: Biodistribution in ddY mouse pancreas at 0.1 to 0.4 uCi, iv after 60 mins by gamma counting; assay type: ADME, organism-based; conditions: in vivo, 1 h; method in brief: as §1
Blood [30] = experiment: Biodistribution in ddY mouse blood at 0.1 to 0.4 uCi, iv after 30 mins by gamma counting; assay type: ADME, organism-based; conditions: in vivo, 0.5 h; method in brief: as §1
Spleen [31] = experiment: Biodistribution in ddY mouse spleen at 0.1 to 0.4 uCi, iv after 10 mins by gamma counting; assay type: ADME, organism-based; conditions: in vivo; method in brief: as §1
Spleen [32] = experiment: Biodistribution in ddY mouse spleen at 0.1 to 0.4 uCi, iv after 30 mins by gamma counting; assay type: ADME, organism-based; conditions: in vivo, 0.5 h; method in brief: as §1
Intestine [33] = experiment: Biodistribution in ddY mouse intestine at 0.1 to 0.4 uCi, iv after 60 mins by gamma counting; assay type: ADME, organism-based; conditions: in vivo, 1 h; method in brief: as §1
Liver [34] = experiment: Biodistribution in ddY mouse liver at 0.1 to 0.4 uCi, iv after 2 mins by gamma counting; assay type: ADME, organism-based; conditions: in vivo; method in brief: as §1
Intestine [35] = experiment: Biodistribution in ddY mouse intestine at 0.1 to 0.4 uCi, iv after 2 mins by gamma counting; assay type: ADME, organism-based; conditions: in vivo; method in brief: as §1
Liver [36] = experiment: Biodistribution in ddY mouse liver at 0.1 to 0.4 uCi, iv after 30 mins by gamma counting; assay type: ADME, organism-based; conditions: in vivo, 0.5 h; method in brief: as §1
Brain [37] = experiment: Biodistribution in ddY mouse brain at 0.1 to 0.4 uCi, iv after 2 mins by gamma counting; assay type: ADME, organism-based; conditions: in vivo; method in brief: as §1
Heart [38] = experiment: Biodistribution in ddY mouse heart at 0.1 to 0.4 uCi, iv after 30 mins by gamma counting; assay type: ADME, organism-based; conditions: in vivo, 0.5 h; method in brief: as §1
Kidney [39] = experiment: Biodistribution in ddY mouse kidney at 0.1 to 0.4 uCi, iv after 10 mins by gamma counting; assay type: ADME, organism-based; conditions: in vivo; method in brief: as §1
Lung [40] = experiment: Biodistribution in ddY mouse lung at 0.1 to 0.4 uCi, iv after 30 mins by gamma counting; assay type: ADME, organism-based; conditions: in vivo, 0.5 h; method in brief: as §1
Heart [41] = experiment: Biodistribution in ddY mouse heart at 0.1 to 0.4 uCi, iv after 60 mins by gamma counting; assay type: ADME, organism-based; conditions: in vivo, 1 h; method in brief: as §1
Stomach [42] = experiment: Biodistribution in ddY mouse stomach assessed per organ at 0.1 to 0.4 uCi, iv after 30 mins by gamma counting; assay type: ADME, organism-based; conditions: in vivo, 0.5 h; method in brief: as §1

Chain of Amyloid-beta precursor protein (P05067 whole entry): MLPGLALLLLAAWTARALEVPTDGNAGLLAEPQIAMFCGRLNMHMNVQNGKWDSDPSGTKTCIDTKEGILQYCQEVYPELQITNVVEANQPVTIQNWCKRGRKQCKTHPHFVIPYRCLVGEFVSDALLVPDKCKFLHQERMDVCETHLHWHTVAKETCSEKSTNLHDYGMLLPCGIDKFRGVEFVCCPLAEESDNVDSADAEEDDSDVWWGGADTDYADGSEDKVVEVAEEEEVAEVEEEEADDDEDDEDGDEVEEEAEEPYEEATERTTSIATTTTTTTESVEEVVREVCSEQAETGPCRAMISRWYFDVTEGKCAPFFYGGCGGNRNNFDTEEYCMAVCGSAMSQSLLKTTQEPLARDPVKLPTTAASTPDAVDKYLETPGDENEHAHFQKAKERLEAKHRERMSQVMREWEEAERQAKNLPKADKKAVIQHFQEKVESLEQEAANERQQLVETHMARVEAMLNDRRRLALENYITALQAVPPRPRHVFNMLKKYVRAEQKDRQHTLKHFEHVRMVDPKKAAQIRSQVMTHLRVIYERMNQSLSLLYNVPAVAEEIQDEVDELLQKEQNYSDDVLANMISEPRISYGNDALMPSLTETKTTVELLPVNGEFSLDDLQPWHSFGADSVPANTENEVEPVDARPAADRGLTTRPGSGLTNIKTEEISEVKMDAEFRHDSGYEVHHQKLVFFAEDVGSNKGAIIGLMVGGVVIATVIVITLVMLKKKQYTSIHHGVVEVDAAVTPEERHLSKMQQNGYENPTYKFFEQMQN

COc1c2ccccc2nc2cc(I)ccc12
Ki [1]: > 10000 nM

COc1ccc2nc3cc(I)ccc3c(N)c2c1
Ki [1]: 83.5 nM

COc1ccc2nc3cc(I)ccc3c(OC)c2c1
Ki [1]: 28.9 nM

COc1c2ccc([125I])cc2nc2ccc(N(C)C)cc12
Drug uptake (Lung [2]): 7.17 % ID/g | Drug uptake (Pancreas [3]): 2.29 % ID/g | Drug uptake (Brain [4]): 0.71 % ID/g | Drug uptake (Heart [5]): 5.83 % ID/g | Drug uptake (Lung [6]): 3.87 % ID/g | Drug uptake (Stomach [7]): 4.33 %ID | Drug uptake (Blood [8]): 5.17 % ID/g | Drug uptake (Pancreas [9]): 4.11 % ID/g | Drug uptake (Blood [10]): 8.34 % ID/g | Drug uptake (Kidney [11]): 10.94 % ID/g | Drug uptake (Brain [12]): 1.6 % ID/g | Drug uptake (Blood [13]): 7 % ID/g | logD [14]: 1.81 | Drug uptake (Kidney [15]): 4.81 % ID/g | Drug uptake (Intestine [16]): 14.19 % ID/g | Drug uptake (Kidney [17]): 10.72 % ID/g | Drug uptake (Stomach [18]): 1.83 %ID | Drug uptake (Brain [19]): 1.96 % ID/g | Drug uptake (Heart [20]): 3.78 % ID/g | Drug uptake (Liver [21]): 20.71 % ID/g | Drug uptake (Spleen [22]): 5.09 % ID/g | Drug uptake (Liver [23]): 10.79 % ID/g | Drug uptake (Pancreas [24]): 2.47 % ID/g | Drug uptake (Intestine [25]): 17.49 % ID/g | Drug uptake (Spleen [26]): 2.43 % ID/g | Drug uptake (Stomach [27]): 5.1 %ID | Drug uptake (Lung [28]): 6.66 % ID/g | Drug uptake (Pancreas [29]): 1.14 % ID/g | Drug uptake (Blood [30]): 6.52 % ID/g | Drug uptake (Spleen [31]): 4.07 % ID/g | Drug uptake (Spleen [32]): 5.4 % ID/g | Drug uptake (Intestine [33]): 11.2 % ID/g | Drug uptake (Liver [34]): 20.78 % ID/g | Drug uptake (Intestine [35]): 1.86 % ID/g | Drug uptake (Liver [36]): 18.54 % ID/g | Drug uptake (Brain [37]): 2.09 % ID/g | Drug uptake (Heart [38]): 4.09 % ID/g | Drug uptake (Kidney [39]): 8.99 % ID/g | Drug uptake (Lung [40]): 6.67 % ID/g | Drug uptake (Heart [41]): 2.38 % ID/g | Drug uptake (Stomach [42]): 4.2 %ID

— ChEMBL document CHEMBL2321753, “Synthesis and biological evaluation of radioiodinated quinacrine-based derivatives for SPECT imaging of Aβ plaques” (Eur J Med Chem, 2013)
